Reference: ChEMBL document CHEMBL3785019, “Dihydropyrazole derivatives as telomerase inhibitors: Structure-based design, synthesis, SAR and anticancer evaluation in vitro and in vivo” (Eur J Med Chem, 2016)
The source made the active and inactive calls. No cut-off for these calls is given here.

Tests used:
[1] = Cytotoxicity against human PC3 cells after 48 hrs by MTT assay; type: functional, cell-based, PC-3; conditions: Homo sapiens, PC-3, 48 h; read-out: IC50
Summary of the method: (§1)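 Tumor cells in log phase in RPMI 1640 + 10% FBS, seeded at 3×10^4 cells mL-1 and incubated 24 h (37 °C, 5% CO2). Test samples added at pre-set concentrations (6 wells each), doxorubicin as reference; 48 h exposure. MTT (2.5 mg·mL-1 in PBS) added for 4 h, formazan dissolved in DMSO, A570 read.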

Bcap37 = assay: Cytotoxicity against human Bcap37 cells after 48 hrs by MTT assay; type: functional, cell-based; conditions: Homo sapiens, Bcap37, 48 h; read-out: IC50; summary of the method: as §1
[2] = Cytotoxicity against human MGC803 cells after 48 hrs by MTT assay; type: functional, cell-based, MGC-803; conditions: Homo sapiens, MGC-803, 48 h; read-out: IC50; summary of the method: as §1
HepG2 [3] = assay: Cytotoxicity against human HepG2 cells after 48 hrs by MTT assay; type: functional, cell-based; conditions: Homo sapiens, HepG2, 48 h; read-out: IC50; summary of the method: as §1
[4] = Cytotoxicity against human GES-1 cells after 48 hrs by MTT assay; type: cell-based; conditions: GES1, 48 h
Summary of the method: (§2)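 Human normal gastric mucosa GES-1 and liver L-02 cells; MTT assay; IC50 expressed in mM as mean of triplicate experiments.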

[5] = Cytotoxicity against human L02 cells after 48 hrs by MTT assay; type: cell-based; conditions: L02, 48 h; summary of the method: as §2
CCRF S-180 [6] = assay: Antitumor activity against mouse S180 cells xenografted in Kunming mouse assessed as tumor weight at 60 mg/kg/day, QD administered via oral gavage for 10 consecutive days (reference value: 1.98 +/- 0.22g); type: functional
Summary of the method: (§3)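 Kunming mice (20 ± 2 g) inoculated subcutaneously in right front armpit with seven-day-old ascites (0.2 ml, 2 × 10^6 cells). 24 h later randomized, 10 per group; oral gavage 60 mg/kg/day or normal saline (10 mL/kg) once daily for ten days. Sacrificed day 11; tumors and mice weighed. Inhibition rate = (Wcontrol − Wtreated)/Wcontrol × 100%.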

CCRF S-180 [7] = assay: Antitumor activity against mouse S180 cells xenografted in Kunming mouse assessed as inhibition of tumor growth at 60 mg/kg/day, QD administered via oral gavage for 10 consecutive days; type: functional; conditions: CCRF S-180, po, read-out: TGI; summary of the method: as §3
HepG2 [8] = assay: Antitumor activity against human HepG2 cells xenografted in Kunming mouse assessed as inhibition of tumor growth at 60 mg/kg/day, QD administered via oral gavage for 10 consecutive days; type: functional; conditions: read-out: TGI; summary of the method: as §3
Mus musculus [9] = assay: Toxicity in mouse S180 cells xenografted Kunming mouse assessed as body weight at 60 mg/kg/day, QD administered via oral gavage for 10 consecutive days measured on day 11 (reference value: 23.84 +/- 2.11g); type: organism-based, CCRF S-180; conditions: in vivo; summary of the method: as §3
Mus musculus [10] = assay: Toxicity in human HepG2 cells xenografted Kunming mouse assessed as body weight at 60 mg/kg/day, QD administered via oral gavage for 10 consecutive days measured on day 11 (reference value: 25 +/- 1.65g); type: organism-based; conditions: in vivo; summary of the method: as §3
Mus musculus [11] = assay: Toxicity in Kunming mouse xenografted with mouse EAC cells assessed as body weight at 60 mg/kg/day, QD administered via oral gavage for 10 consecutive days measured on day 11 (reference value: 19.52 +/- 1.17g); type: organism-based, Ehrlich; conditions: in vivo
[12] = Antitumor activity against mouse EAC cells xenografted in Kunming mouse assessed as survival time at 60 mg/kg/day, QD administered via oral gavage for 10 consecutive days days (reference value: 16.6 +/- 2.02days); type: functional, Ehrlich
Summary of the method: (§4)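 EAC cells were grown in RPMI-1640 with 10% heat-inactivated FBS and were kept as ascites by passaging 0.2 mL (2 × 10^6 cells) between mice. Kunming mice weighing 20 ± 2 g were used. Survival was followed by mortality. Mean survival time is the sum of each mouse's survival days divided by the number of mice. %ILS is the […].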

[13] = Antitumor activity against mouse EAC cells xenografted in Kunming mouse assessed as prolongation of survival time at 60 mg/kg/day, QD administered via oral gavage for 10 consecutive days days relative to untreated control; type: functional; conditions: Ehrlich; summary of the method: as §4
[14] = molecular target: Telomerase reverse transcriptase (Homo sapiens, UniProt O14746); assay: Inhibition of telomerase in human MGC-803 cells after 24 hrs by TRAP-PCR-ELISA assay; type: cell-based
Chain of Telomerase reverse transcriptase (O14746 whole entry): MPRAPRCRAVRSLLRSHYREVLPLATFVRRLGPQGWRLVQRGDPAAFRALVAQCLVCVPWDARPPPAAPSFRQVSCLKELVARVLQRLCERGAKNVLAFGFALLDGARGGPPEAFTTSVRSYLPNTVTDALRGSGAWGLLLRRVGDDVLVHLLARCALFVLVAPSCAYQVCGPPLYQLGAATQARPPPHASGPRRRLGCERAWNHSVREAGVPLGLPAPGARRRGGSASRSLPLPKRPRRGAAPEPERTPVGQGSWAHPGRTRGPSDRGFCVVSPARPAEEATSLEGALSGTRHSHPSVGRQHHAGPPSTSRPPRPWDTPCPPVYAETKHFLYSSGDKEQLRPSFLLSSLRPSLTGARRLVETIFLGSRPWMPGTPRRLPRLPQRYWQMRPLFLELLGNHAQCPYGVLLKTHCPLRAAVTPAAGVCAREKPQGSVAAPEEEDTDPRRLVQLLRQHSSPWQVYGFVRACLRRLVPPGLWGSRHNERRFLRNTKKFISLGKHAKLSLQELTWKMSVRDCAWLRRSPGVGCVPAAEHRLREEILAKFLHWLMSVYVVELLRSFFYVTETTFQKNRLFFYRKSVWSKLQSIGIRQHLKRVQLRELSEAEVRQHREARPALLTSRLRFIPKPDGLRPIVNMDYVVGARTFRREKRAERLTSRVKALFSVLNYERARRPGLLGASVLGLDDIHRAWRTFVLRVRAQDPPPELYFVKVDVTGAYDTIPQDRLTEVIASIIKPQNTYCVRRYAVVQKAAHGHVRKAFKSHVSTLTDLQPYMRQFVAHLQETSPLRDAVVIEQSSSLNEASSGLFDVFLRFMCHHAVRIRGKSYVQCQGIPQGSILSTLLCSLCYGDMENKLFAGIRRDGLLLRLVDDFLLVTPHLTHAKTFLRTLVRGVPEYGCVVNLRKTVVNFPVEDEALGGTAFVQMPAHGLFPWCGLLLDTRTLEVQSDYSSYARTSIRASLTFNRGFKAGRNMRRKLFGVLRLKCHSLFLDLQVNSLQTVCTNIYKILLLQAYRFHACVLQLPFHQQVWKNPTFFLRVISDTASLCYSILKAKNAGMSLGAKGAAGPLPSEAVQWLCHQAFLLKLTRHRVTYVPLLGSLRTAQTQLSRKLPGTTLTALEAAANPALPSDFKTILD
Summary of the method: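 Cells lysed in RIPA on ice for 30 min; extract incubated with TRAP mix at 25 °C for 30 min, then 35 PCR cycles. Products hybridized to DIG probe, captured on streptavidin, detected with peroxidase anti-DIG at 490 nm; mean±SD.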

HepG2 [15] = assay: Antitumor activity against human HepG2 cells xenografted in Kunming mouse assessed as tumor weight at 60 mg/kg/day, QD administered via oral gavage for 10 consecutive days (reference value: 1.93 +/- 0.20g)
Rattus norvegicus = assay: Antitumor activity against DEN induced Sprague-Dawley rat hepatic tumor assessed as improvement of pathological changes at 50 mg/kg, po qd for 10 consecutive weeks by HE-staining based microscopic analysis; type: functional, organism-based
Summary of the method: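 Male SD rats (120~160 g) gavaged with DEN 8 mg/kg once daily, 6 days/week; DEN continued to week 16. From week 10, compound given orally at 50 mg·kg-1 once daily for 10 consecutive weeks; n = 12 per group. Similar parts of left liver lobe fixed in 4% polyformaldehyde, paraffin-embedded, sectioned, HE stained; histopathology viewed at ×200.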

CC1=NN(C(=O)CN2CCCCC2)C(c2ccccc2O)C1 (stereo not drawn)
IC50 [1]: 5.89 µM
IC50 (Bcap37): 33.1 µM
IC50 [2]: 4.31 µM
IC50 (HepG2 [3]): 3.02 µM
IC50 [4]: 1290 µM
IC50 [5]: 1800 µM
Activity (CCRF S-180 [6]): 1.1 g
inhibition in vivo at 60 mg/kg/day (CCRF S-180 [7]): 44.4%
inhibition in vivo at 60 mg/kg/day (HepG2 [8]): 39.4%
Activity (Mus musculus [9]): 24.89 g
Activity (Mus musculus [10]): 26 g
Activity (Mus musculus [11]): 19.3 g
Survival [12]: 23.41 days
survival at 60 mg/kg/day [13]: 41%
IC50 [14]: 4.63 µM
Activity (HepG2 [15]): 1.17 g

CCCCN(CCCC)CC(=O)N1N=C(c2cc3ccccc3oc2=O)CC1c1ccccc1 (stereo not drawn)
IC50 [1]: 4.87 µM
IC50 (Bcap37): 3.37 µM
IC50 [2]: 2.96 µM
IC50 (HepG2 [3]): 2.45 µM
IC50 [4]: 1640 µM
IC50 [5]: 1620 µM
Activity (CCRF S-180 [6]): 1.01 g
inhibition in vivo at 60 mg/kg/day (CCRF S-180 [7]): 48.9%
inhibition in vivo at 60 mg/kg/day (HepG2 [8]): 46.1%
Activity (Mus musculus [9]): 24.64 g
Activity (Mus musculus [10]): 27.11 g
Activity (Mus musculus [11]): 19.6 g
Survival [12]: 23.89 days
survival at 60 mg/kg/day [13]: 43.9%
Activity (Rattus norvegicus): Active
IC50 [14]: 0.98 µM
Activity (HepG2 [15]): 1.04 g
